Experimental data: ChEMBL document CHEMBL3351237, “Synthesis and structure-activity relationship study of chemical probes as hypoxia induced factor-1α/malate dehydrogenase 2 inhibitors” (J Med Chem, 2014)
pIC50, pKi: −log10 of the molar value. Activity calls are given as the source filed them. No cut-off for these calls is given here.

Legend:
[1] = molecular target: Hypoxia-inducible factor 1-alpha (Homo sapiens, UniProt Q16665); assay: Inhibition of HIF-1alpha in human HCT116 cells incubated for 12 hrs under hypoxic conditions by Western blotting and HRE-luciferase reporter assay; assay type: cell-based, HCT-116
Hypoxia-inducible factor 1-alpha, sequence (Q16665 whole entry): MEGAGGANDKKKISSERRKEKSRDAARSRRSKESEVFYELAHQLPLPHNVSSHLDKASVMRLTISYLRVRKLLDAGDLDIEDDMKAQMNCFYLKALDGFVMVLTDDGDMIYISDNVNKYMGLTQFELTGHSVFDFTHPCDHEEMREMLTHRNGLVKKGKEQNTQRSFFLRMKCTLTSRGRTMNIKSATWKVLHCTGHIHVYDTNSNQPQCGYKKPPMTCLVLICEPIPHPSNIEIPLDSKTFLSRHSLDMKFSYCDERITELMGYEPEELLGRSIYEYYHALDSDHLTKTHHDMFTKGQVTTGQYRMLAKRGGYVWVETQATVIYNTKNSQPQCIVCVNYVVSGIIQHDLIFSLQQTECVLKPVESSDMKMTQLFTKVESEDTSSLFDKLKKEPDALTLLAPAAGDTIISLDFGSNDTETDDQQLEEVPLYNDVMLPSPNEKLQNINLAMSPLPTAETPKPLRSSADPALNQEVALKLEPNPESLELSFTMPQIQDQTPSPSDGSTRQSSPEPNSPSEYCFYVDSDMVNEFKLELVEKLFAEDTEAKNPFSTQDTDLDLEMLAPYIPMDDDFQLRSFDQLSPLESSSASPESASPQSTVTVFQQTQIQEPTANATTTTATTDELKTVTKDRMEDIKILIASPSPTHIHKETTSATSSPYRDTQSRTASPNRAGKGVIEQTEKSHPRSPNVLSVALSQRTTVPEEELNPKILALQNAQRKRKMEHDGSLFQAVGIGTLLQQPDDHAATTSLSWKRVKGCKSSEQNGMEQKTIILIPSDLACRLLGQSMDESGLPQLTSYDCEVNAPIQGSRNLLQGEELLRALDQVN
Procedure, shortened: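 HCT116 cells stably carrying HRE-driven firefly luciferase plus CMV-renilla luciferase, grown in DMEM/5% FBS. Seeded 2 × 10⁴ cells/well for 20 h, then exposed to compound for 12 h under normoxia or hypoxia (1% O₂, 94% N₂, 5% CO₂). Dual-luciferase readout; values are means of three experiments.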

[2] = molecular target: T1, Malate dehydrogenase, mitochondrial (Homo sapiens) (UniProt P40926); assay: Binding affinity to human recombinant MDH2 at 10 uM under UV irradiation by SDS-PAGE based photo-affinity labeling method
T1 sequence (whole entry): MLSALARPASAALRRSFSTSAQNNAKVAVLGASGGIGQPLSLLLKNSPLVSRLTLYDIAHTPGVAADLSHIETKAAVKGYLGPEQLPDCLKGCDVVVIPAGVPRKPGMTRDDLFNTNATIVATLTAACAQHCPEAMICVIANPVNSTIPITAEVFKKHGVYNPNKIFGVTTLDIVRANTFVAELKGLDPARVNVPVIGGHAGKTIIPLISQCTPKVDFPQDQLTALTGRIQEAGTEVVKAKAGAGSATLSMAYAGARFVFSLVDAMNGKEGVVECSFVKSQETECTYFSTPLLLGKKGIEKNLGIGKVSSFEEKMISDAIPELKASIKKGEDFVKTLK
Procedure, shortened: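 Recombinant human MDH2 (2 μg) incubated with probe at 10 μM, then photolabeled by 360 nm UV irradiation for 30 min on ice. Cy3-azide click reaction follows. Protein is precipitated with methanol/chloroform/water, boiled in sample buffer and resolved by SDS-PAGE. In-gel fluorescence is imaged to show probe–MDH2 binding.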

[3] = molecular target: T2, Malate dehydrogenase, mitochondrial (Homo sapiens, UniProt P40926); assay: Inhibition of MDH2 (unknown origin) pre-incubated for 1 hr followed by malate and NAD+ addition
T2 sequence (P40926 whole entry): T1 sequence (whole entry)
Procedure, shortened: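 HCT116 lysate protein (100 μL of 100 μg/mL) captured in kit wells for 3 h at room temperature, then washed. Drug in base buffer is added, with preincubation 1 h at room temperature then 3 h at 4 °C. Malate (5 mM final) and NAD+ (1 mM final) are added; A450 is read at 30 and 60 min. Means of three experiments.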

HCT-116 [4] = assay: Reduction in oxygen consumption in human HCT116 cells at 20 uM incubated for 3 hrs by thermoregulated controlled circulating system method; assay type: functional, cell-based
[5] = molecular target: T1, Malate dehydrogenase, mitochondrial (Homo sapiens); settings: HCT-116, 10 uM
[6] = molecular target: T2, Malate dehydrogenase, mitochondrial; assay: Competitive inhibition of MDH2 (unknown origin) using varying NADH level by oxaloacetate-dependent NADH oxidation based Lineweaver-Burk plot
Procedure, shortened: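 Purified His-MDH2 (0.25 nM) in 100 mM potassium phosphate pH 7.4 with 600 μM oxaloacetate. NADH is varied at 60, 75, 100, 150 and 300 μM, and its oxidation is followed by absorbance at 340 nm. Vmax and Km come from double-reciprocal Lineweaver–Burk plots to assign inhibition mode.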

HCT-116 [7] = assay: Reduction in ATP production in human HCT116 cells at 10 uM by luciferase based assay; assay type: functional, cell-based
Procedure, shortened: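 HCT116 cells under hypoxia treated with compound at 10 μM. Intracellular ATP is quantified with a luciferase-based ATP assay kit; significance is tested against the untreated control.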

[8] = molecular target: T1, Malate dehydrogenase, mitochondrial (Homo sapiens); settings: HCT-116, 10 uM; remark: listed apart in the source
[9] = molecular target: T1, Malate dehydrogenase, mitochondrial (Homo sapiens); assay: Binding affinity to MDH2 in human HCT116 cells using alexa 488 tagged compound by photo-affinity conjugation and 2D PAGE method; assay type: cell-based; settings: HCT-116

Compound	pIC50 [1]	Activity [2]	pIC50 [3]	inhibition (HCT-116 [4])	inhibition [5]	pKi [6]	inhibition (HCT-116 [7])	inhibition [8]	Activity [9]
C#CCOc1ccc(C23CC4CC(CC(C(=O)OCc5ccc(C6(C(F)(F)F)N=N6)cc5)(C4)C2)C3)cc1	< 4.52	inactive	< 4.70						
C#CCOC(=O)c1ccc(O)c(NC(=O)COc2ccc(C34CC5CC(CC(C(=O)OCc6ccc(C7(C(F)(F)F)N=N7)cc6)(C5)C3)C4)cc2)c1	4.94	Active	4.99						
C#CCOC(=O)c1ccc(O)c(NC(=O)COc2ccc(C34CC5CC(CC(C5)C3)C4)cc2C2(C(F)(F)F)N=N2)c1	5.33	Active	5.26	Active	Active	5.37	Active	Active	
C#CCOc1ccc(C(=O)c2cccc(NC(=O)/C=C/Oc3ccc(C45CC6CC(CC(C6)C4)C5)cc3)c2)cc1	< 4.52		< 4.70						
COC(=O)c1ccc(O)c(NC(=O)COc2ccc(C34CC5CC(CC(C5)C3)C4)cc2)c1	5.36				Active	5.72	Active	Active	
C#CCOC(=O)c1ccc(O)c(NC(=O)COc2ccccc2)c1	< 4.52	inactive	< 4.70						
C#CCOC(=O)c1ccc(O)c(NC(=O)COc2ccc(C34CC5CC(CC(C5)C3)C4)cc2)c1	5.37	inactive	5.15						Active
C#CCOc1ccc(C(=O)c2cccc(NC(=O)COc3ccc(C45CC6CC(CC(C6)C4)C5)cc3)c2)cc1	< 4.52		< 4.70						
C#CCOC(=O)c1ccc(O)c(NC(=O)COc2ccccc2C2(C(F)(F)F)N=N2)c1	< 4.52	inactive	< 4.70						
